IDE act = activators of human insulin-degrading enzyme in cells | HEK cells, FAbeta-B cleavage, fluorescence polarization; 0% vehicle, 100% cell-free pure enzyme wells | activation, % at 5.96 µM | 340,000 tested, 0.073% active;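 active = activation above the mean of all tested compounds plus 3 SD, set per screening campaign, cut at about 17% in these data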
proCasp7 act = counter-screen: procaspase-7 (human) activation. 330,000 tested, 0.093% active. AID 463210. recombinant procaspase-7, Ac-DEVD-pNA absorbance 405 nm; D23A/D198A/D206A triple mutant, cannot self-cleave; scale: DMSO 0, 5 µM enzyme 100. activation, % at 8.5 µM. P55210;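 active = percent activation above the screen-wide mean plus 3 SD, cut at about 25% in these data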
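Replicates: singlicate. Assay system: Procaspase-7 triple mutant (PC-7 D3A). Signal: 405 nm absorbance of p-nitroaniline. Times: 1 h preincubation, 2 h reaction. Buffer or medium: Zinc-free HEPES pH 7.4 with 300 mM NaCl, 0.01% Triton X-100. Also added: DEVD-pNA substrate. Benchmarks: DMSO wells as 0%, DMSO with 5 µM added PC-7 as 100%.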
TPT1 inh = C. albicans TPT1 enzyme inhibition; 300,000 tested, 0.81% active; recombinant caTPT1, FP RNA substrate dephosphorylation; inhibition, % at 5 µM;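 active = inhibition above the mean of all tested compounds plus 3 SD, set per screening campaign, cut at about 24% in these data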
proCasp3 act = activators of human procaspase-3. AID 463141. P42574. activation, % at 8.5 µM. recombinant procaspase-3 D3A, Ac-DEVD-pNA absorbance 405 nm. 330,000 tested, 0.11% active;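 active = activation above the mean of all tested compounds plus 3 SD, cut at about 21% in these data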
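Test system: Procaspase-3 D3A mutant, all three cleavage aspartates alanine | Dosing: Single dose, 8.5 µM nominal compound, 0.8% DMSO | Schedule: 1 h preincubation, 2 h reaction | Technique: 405 nm absorbance of p-nitroaniline, reads at 0 and 120 min | Repeats: One well per compound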
IDE inh = inhibits human insulin-degrading enzyme in HEK cells. FAbetaB cleavage, fluorescence polarization. inhibition, % at 5.59 µM. 320,000 tested, 0.41% active. AID 434962;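 active = percent inhibition above the average of all tested compounds plus 3 SD, set per screening campaign, cut at about 16% in these data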;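 note: IDE supplied by intact live HEK cells; FP after avidin binding of uncleaved biotin substrate so inhibition keeps polarization high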
caTPT1 confirm = TPT1 (C. albicans) inhibition, confirmation. inhibition, % at 5 µM. shares compounds with TPT1 inh. AID 2149. 2,400 tested, 74% active. recombinant caTPT1, fluorescence polarization, RNase T1 coupled;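 active = inhibition above the primary screen limit, the mean inhibition of all tested compounds plus 3 SD, cut at about 25% in these data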
RNase T1 inh = counter-screen for TPT1 inhibitors: inhibitors of Aspergillus oryzae RNase T1; RNase T1 cleavage, fluorescence polarization, 1536-well; shares compounds with TPT1 inh; 2,400 tested, 83% active; inhibition, % at 5 µM;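 active = inhibition above the solvent-only control well mean plus 3 SD, limit set per screening run, cut at about 23% in these data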;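 note: inhibitors block cleavage so intact labeled substrate keeps polarization high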
Numbers stand for hits; – = inactive; · = no result given; + = active, no number. Shown are actives, neighbours in structure and some others; about 1.2% of the full set was active somewhere.

SMILES | IDE act | proCasp7 act | TPT1 inh | proCasp3 act | IDE inh | caTPT1 confirm | RNase T1 inh
S=c1[nH]c2ccccc2o1 | – | – | – | – | – | · | ·
CCN1CCN(c2cc(C)nc(-c3ccccc3O)n2)CC1 | – | – | – | – | – | · | ·
O=C(c1ccc(S(=O)(=O)NCC2CCCO2)cc1)N1CCN(c2cccc(Cl)c2)CC1 (stereo not drawn) | – | · | · | · | · | · | ·
O=S(=O)(NCc1ccccc1)c1ccc(Cl)cc1 | – | – | – | – | – | · | ·
CCn1c(SCC(=O)c2c[nH]c3ccccc23)nnc1-c1cccs1 | – | – | 25 | – | – | 25 | 35
CCN1CCc2c(sc(NC(=O)c3cc4ccccc4cc3OC)c2C(N)=O)C1 | – | – | 46 | – | – | 40 | 46
Cn1c(SCCOc2cccc(Cl)c2)nnc1-c1ccncc1 | – | – | – | – | – | · | ·
Cn1cccc1/C=C1\SC(=S)N(NC(=O)c2ccc(F)cc2)C1=O | – | – | 96.8 | – | – | 111.0 | 118.2
COc1cc(/C=C/C(=O)c2ccc(NS(=O)(=O)c3ccc(C)cc3)cc2)ccc1OC(F)F | – | – | – | – | – | · | ·
CN1CCc2c(sc(/N=C/c3c[nH]c4ccccc34)c2C(N)=O)C1 | · | – | – | – | – | · | ·
N=C1/C(=C/c2ccc(-c3cccc(C(=O)O)c3)o2)C(=O)N=C2SC(CC(=O)N3CCOCC3)=NN12 | – | – | – | – | – | · | ·
CCCCC(=O)Nc1ccc(C(=O)Nc2ccc(OC)cc2[N+](=O)[O-])cc1 | – | – | 27 | – | – | 54 | 63
CC(C)(C)c1csc(NC(=O)c2cccs2)n1 | – | – | – | – | – | · | ·
CC(C)(C)C(=O)Nc1sc2c(c1C#N)CCN(Cc1ccccc1)C2 | – | – | 39 | – | – | 62 | 67
Cn1cc(CNCc2ccccc2OCC(O)CN2CCc3ccccc3C2)cn1 (stereo not drawn) | – | – | 26 | – | – | – | –
NC(=O)c1c(NC(=O)C2COc3ccccc3O2)sc2c1CCN(Cc1ccccc1)C2 (stereo not drawn) | – | – | 67 | – | – | 70 | 85
O=C(NN1C(=O)/C(=C/c2cccs2)SC1=S)c1ccccc1 | – | – | – | – | – | · | ·
Cc1ccnc(NC(=O)CCC(=O)N(CC(=O)NC2CCCCC2)C2CCCC2)c1 | – | – | – | – | – | · | ·
O=C(C1=C(O)C(=O)N(CCN2CCOCC2)C1c1cccc(O)c1)c1cc2ccccc2o1 (stereo not drawn) | – | · | · | · | · | · | ·
CCOc1cc(/C=C2\C(=O)ON=C2c2ccccc2)cc(Br)c1O | – | – | 40 | – | – | 137 | 138
COc1cc(/C=C/C(=O)c2c(O)cc(C)oc2=O)cc(OC)c1O | – | – | 36.9 | – | – | – | –
CCCCN1C(=O)C(C(=O)OCc2ccccc2)CC2=C1CCCC2=O (stereo not drawn) | – | · | · | · | · | · | ·
O=C(N/N=C\c1c(O)ccc2ccccc12)c1ccc(S(=O)(=O)N2CCCCC2)cc1 | – | – | 96 | – | – | 100 | 101
O=C(CC1SCCNC1=O)Nc1cccc([N+](=O)[O-])c1 (stereo not drawn) | – | – | – | – | – | · | ·
Cn1c(C(=O)NC2CCCCC2)cc2c(=O)n(C)c3ccccc3c21 | – | – | 67 | – | – | – | –
SMILES | IDE act | proCasp7 act | TPT1 inh | proCasp3 act | IDE inh | caTPT1 confirm | RNase T1 inh
COC(=O)c1cccc(CSc2nc(-c3ccccc3)c(C#N)c(=O)[nH]2)c1 | – | – | 81 | – | – | – | –
Cc1nn(C2CCS(=O)(=O)C2)c(C)c1C=O (stereo not drawn) | – | – | – | – | – | · | ·
N#C/C(C(=O)NCCc1ccccc1)=C1/N=C(NC(=O)c2cccs2)c2ccccc21 | – | – | – | – | – | · | ·
O=C1NC(=S)S/C1=C/c1ccc(N2CCOCC2)o1 | – | – | – | – | – | · | ·
NC(=O)C(=O)N/N=C/c1c2ccccc2cc2ccccc12 | – | – | – | – | – | · | ·
CC(=O)N1CCc2c(sc(NC(=O)c3cccc(N4C(=O)CCC4=O)c3)c2C(N)=O)C1 | – | – | 33 | – | – | 41 | 56
COc1ccc2c(C)cc(SCC#N)nc2c1 | – | – | 41 | – | – | 40 | 49
CC1CCc2sc(NC(=O)C3CC(Cl)=CCC3C(=O)O)c(C#N)c2C1 (stereo not drawn) | · | – | – | – | – | · | ·
COc1ccc(-c2cc(=Nc3c(C)n(C)n(-c4ccccc4)c3=O)c3ccccc3o2)cc1 | – | – | – | – | – | · | ·
Cc1cc(/C=C2/C(=N)N3C(c4ccccc4)=CSC3=NC2=O)c(C)n1-c1ccccc1 | – | – | 24 | – | – | – | 27
CN1/C(=C\C(=O)COc2ccc3c(c2)OCO3)C(C)(C)c2ccccc21 | – | – | 32 | – | – | 34 | 43
O=C(Nc1ccccc1F)C(=Cc1sc(N2CCOCC2)nc1-c1ccccc1)C(=O)Nc1ccccc1F | – | – | 48 | – | – | – | –
NC(=O)C12CCCC(Br)(CCC1)C2 | – | – | – | – | – | · | ·
C/C(Cl)=C/CSc1nc2c(c(=O)[nH]c(=O)n2C)n1C(C)C | – | – | 25 | – | – | – | –
O=C(Nc1cccc2nsnc12)c1ccc(-c2cccc(Cl)c2)o1 | – | – | 31.3 | – | – | 30.2 | 38.4
CSc1ccc(/C=C/C(=O)c2c(O)cc(C)oc2=O)cc1 | – | – | 73 | – | – | 26 | 46
CN(C)S(=O)(=O)c1ccc(C(=O)NN2C(=O)NC3(CCCCC3)C2=O)cc1 | – | · | · | · | · | · | ·
CCCCNc1cc(NC(C)=O)cc2cc(OC)c(OC)cc12 | – | – | 70 | – | – | 61 | 73
O=C(Nc1ccnn1C1CCN(CCCc2ccccc2)CC1)c1cccc(F)c1 | – | – | – | – | – | · | ·
CC/C(=N\Nc1ccc([N+](=O)[O-])cc1)c1ccccc1 | – | – | 39 | – | – | 47 | 60
C[C@H](CO)N1C[C@H](C)[C@@H](CN(C)S(C)(=O)=O)Oc2c(NC(=O)C3CC3)cccc2C1=O | – | – | · | – | – | · | ·
COc1cccc(OC)c1C(=O)Nc1sc2c(c1C(N)=O)CCN(Cc1ccccc1)C2 | – | – | – | – | – | · | ·
Cc1cccc(NC(=O)c2ccc(NCCc3ccccc3)c([N+](=O)[O-])c2)c1 | – | – | 46 | – | – | 111 | 133
O=C1CN(S(=O)(=O)c2cccc(Br)c2)CCN1 | – | – | · | – | – | · | ·
CCN1CCN(c2cc(C)c3cc(NC(=S)N4CCOCC4)ccc3n2)CC1 | – | – | – | – | – | · | ·
CSCCC(NC(=O)c1ccco1)C(=O)NCC1CCCO1 (stereo not drawn) | – | – | · | – | – | · | ·
CCC(C(=O)O)N1C(=O)/C(=C/c2cccn2C)SC1=S (stereo not drawn) | – | – | 118 | – | – | 124 | 130
COc1ccc(C(=O)OCC(=O)c2ccc[nH]2)c(OC)c1 | – | – | · | – | – | · | ·
